# Reference: ChEMBL document CHEMBL2163271, “Antitumor agents 295. E-ring hydroxylated antofine and cryptopleurine analogues as antiproliferative agents: design, synthesis, and mechanistic studies” (J Med Chem, 2012)
# Active and inactive are the calls of the source. No cut-off for these calls is given here.
# System: A549
# Experiment: Downregulation of PI3K cat class 1A mRNA expression in human A549 cells by microarray analysis relative to control
# Assay type: functional
# Conditions: not given
# How it was run: (§1)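 Gene expression profiling of treated versus untreated A549 cells, with pathways analysed in the MetaCore database.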
row,Structure (SMILES),fold change (FC)
1,COc1ccc2c3c(c4cc(OC)c(OC)cc4c2c1)C[C@H]1C[C@H](O)CCN1C3,<10

# System: A549
# Experiment: Cytotoxicity against human A549 cells after 2 hrs by methylene blue staining-based spectrophotometric analysis
# Assay type: functional, cell-based
# Conditions: A549, 2 h
row,Structure (SMILES),IC50
1,COc1ccc2c3c(c4cc(OC)c(OC)cc4c2c1)C[C@H]1C[C@H](O)CCN1C3,22 nM

# System: A549
# Experiment: Downregulation of SKP2 mRNA expression in human A549 cells by microarray analysis relative to control
# Assay type: functional
# Conditions: not given
# How it was run: as §1
row,Structure (SMILES),fold change (FC)
1,COc1ccc2c3c(c4cc(OC)c(OC)cc4c2c1)C[C@H]1C[C@H](O)CCN1C3,<10

# System: A549
# Experiment: Downregulation of EEA1 mRNA expression in human A549 cells by microarray analysis relative to control
# Assay type: functional
# Conditions: not given
# How it was run: as §1
row,Structure (SMILES),fold change (FC)
1,COc1ccc2c3c(c4cc(OC)c(OC)cc4c2c1)C[C@H]1C[C@H](O)CCN1C3,<10

# System: A549
# Experiment: Downregulation of beta-catenin expression in human A549 cells at 3.6 nM after 48 hrs by RT-PCR analysis
# Conditions: not given
row,Structure (SMILES),Activity
1,COc1ccc2c3c(c4cc(OC)c(OC)cc4c2c1)C[C@H]1C[C@H](O)CCN1C3,Active

# System: A549
# Experiment: Downregulation of PI3K reg class 1A mRNA expression in human A549 cells by microarray analysis relative to control
# Assay type: functional
# Conditions: not given
# How it was run: as §1
row,Structure (SMILES),fold change (FC)
1,COc1ccc2c3c(c4cc(OC)c(OC)cc4c2c1)C[C@H]1C[C@H](O)CCN1C3,<10

# System: A549
# Experiment: Upregulation of ubiquitin mRNA expression in human A549 cells by microarray analysis relative to control
# Assay type: functional
# Conditions: not given
# How it was run: as §1
row,Structure (SMILES),fold change (FC)
1,COc1ccc2c3c(c4cc(OC)c(OC)cc4c2c1)C[C@H]1C[C@H](O)CCN1C3,>10

# System: A549
# Experiment: Downregulation of syntazin 7 mRNA expression in human A549 cells by microarray analysis relative to control
# Assay type: functional
# Conditions: not given
# How it was run: as §1
row,Structure (SMILES),fold change (FC)
1,COc1ccc2c3c(c4cc(OC)c(OC)cc4c2c1)C[C@H]1C[C@H](O)CCN1C3,<10

# System: SK-BR-3
# Experiment: Cytotoxicity against human SKBR3 cells after 2 hrs by methylene blue staining-based spectrophotometric analysis
# Assay type: functional, cell-based
# Conditions: SK-BR-3, 2 h
row,Structure (SMILES),IC50
1,COc1ccc2c3c(c4cc(OC)c(OC)cc4c2c1)C[C@H]1C[C@H](O)CCN1C3,72 nM

# System: A549
# Experiment: Downregulation of PECALM mRNA expression in human A549 cells by microarray analysis relative to control
# Assay type: functional
# Conditions: not given
# How it was run: as §1
row,Structure (SMILES),fold change (FC)
1,COc1ccc2c3c(c4cc(OC)c(OC)cc4c2c1)C[C@H]1C[C@H](O)CCN1C3,<10

# System: A549
# Experiment: Downregulation of beta-catenin protein expression in human A549 cells at 3.6 to 100 nM after 48 hrs by Western blot analysis
# Conditions: not given
row,Structure (SMILES),Activity
1,COc1ccc2c3c(c4cc(OC)c(OC)cc4c2c1)C[C@H]1C[C@H](O)CCN1C3,Active

# System: A549
# Experiment: Downregulation of SNAP-25 mRNA expression in human A549 cells by microarray analysis relative to control
# Assay type: functional
# Conditions: not given
# How it was run: as §1
row,Structure (SMILES),fold change (FC)
1,COc1ccc2c3c(c4cc(OC)c(OC)cc4c2c1)C[C@H]1C[C@H](O)CCN1C3,<10

# System: A549
# Experiment: Cytotoxicity against human A549 cells assessed as decrease in cell number at 60 nM after 48 hrs by inverted phase-contrast microscopy
# Assay type: functional, cell-based
# Conditions: not given
# How it was run: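 A549 cells exposed to a rising concentration series for 48 h, including 60 nM. Cells were viewed under an inverted phase-contrast microscope and photographed, and cell number and morphology were scored by eye.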
row,Structure (SMILES),Activity
1,COc1ccc2c3c(c4cc(OC)c(OC)cc4c2c1)C[C@H]1C[C@H](O)CCN1C3,Active

# System: A549
# Experiment: Downregulation of rabaptin-5 mRNA expression in human A549 cells by microarray analysis relative to control
# Assay type: functional
# Conditions: not given
# How it was run: as §1
row,Structure (SMILES),fold change (FC)
1,COc1ccc2c3c(c4cc(OC)c(OC)cc4c2c1)C[C@H]1C[C@H](O)CCN1C3,<10

# System: KB
# Experiment: Cytotoxicity against human KB cells after 2 hrs by methylene blue staining-based spectrophotometric analysis
# Assay type: functional, cell-based
# Conditions: not given
row,Structure (SMILES),IC50
1,COc1ccc2c3c(c4cc(OC)c(OC)cc4c2c1)C[C@H]1C[C@H](O)CCN1C3,23 nM

# System: A549
# Experiment: Downregulation of HSP90 expression in human A549 cells at 3.6 nM after 48 hrs by RT-PCR analysis
# Assay type: functional, cell-based
# Conditions: not given
# How it was run: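 A549 cells exposed at 3.6 nM for 48 h. Transcript levels were measured by RT-PCR and compared with untreated cells.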
row,Structure (SMILES),Activity
1,COc1ccc2c3c(c4cc(OC)c(OC)cc4c2c1)C[C@H]1C[C@H](O)CCN1C3,Active

# System: A549
# Experiment: Downregulation of fibronectin mRNA expression in human A549 cells by microarray analysis relative to control
# Assay type: functional
# Conditions: not given
# How it was run: as §1
row,Structure (SMILES),fold change (FC)
1,COc1ccc2c3c(c4cc(OC)c(OC)cc4c2c1)C[C@H]1C[C@H](O)CCN1C3,<10

# System: A549
# Experiment: Downregulation of XIAP mRNA expression in human A549 cells by microarray analysis relative to control
# Assay type: functional
# Conditions: not given
# How it was run: as §1
row,Structure (SMILES),fold change (FC)
1,COc1ccc2c3c(c4cc(OC)c(OC)cc4c2c1)C[C@H]1C[C@H](O)CCN1C3,<10

# System: A549
# Experiment: Downregulation of beta-catenin mRNA expression in human A549 cells by microarray analysis relative to control
# Conditions: not given
row,Structure (SMILES),fold change (FC)
1,COc1ccc2c3c(c4cc(OC)c(OC)cc4c2c1)C[C@H]1C[C@H](O)CCN1C3,<10

# System: A549
# Experiment: Downregulation of PLEKHA8 mRNA expression in human A549 cells by microarray analysis relative to control
# Assay type: functional
# Conditions: not given
# How it was run: as §1
row,Structure (SMILES),fold change (FC)
1,COc1ccc2c3c(c4cc(OC)c(OC)cc4c2c1)C[C@H]1C[C@H](O)CCN1C3,<10

# System: DU-145
# Experiment: Cytotoxicity against human DU145 cells after 2 hrs by methylene blue staining-based spectrophotometric analysis
# Assay type: functional, cell-based
# Conditions: DU-145, 2 h
row,Structure (SMILES),IC50
1,COc1ccc2c3c(c4cc(OC)c(OC)cc4c2c1)C[C@H]1C[C@H](O)CCN1C3,11 nM

# System: not listed separately
# Experiment: Cytotoxicity against human CL1-5 cells assessed as cell viability after 48 hrs by SRB assay
# Assay type: functional, cell-based
# Conditions: CL1-5, 48 h
# How it was run: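 Human NSCLC lines (CL1-0, CL1-5, PC9, PC9IR) exposed to increasing compound concentrations for 48 h. Growth read by sulforhodamine B (SRB) staining, with IC50 in nM taken from the dose-response.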
row,Structure (SMILES),IC50
1,COc1ccc2c3c(c4cc(OC)c(OC)cc4c2c1)C[C@H]1C[C@H](O)CCN1C3,8.7 nM
